Experimental data reported in EPA's CvTdb concentration-time database.
Each block holds one compound with its values, some of them ahead of it.

What was measured:
Rat [1] = assay: concentration in plasma after dosing; conditions: dosed: Perfluorodecanoic acid, 2 mg/kg, iv, Male, F344
Rat [2] = assay: concentration in plasma after dosing; conditions: 20 min; dosed: Di-n-butyl phthalate; 50 mg/kg; oral; Male; Sprague-Dawley
Rat [3] = assay: concentration in plasma after dosing; conditions: 10 min; dosed: Di-n-butyl phthalate; 20 mg/kg; iv; Male; Sprague-Dawley
Rat [4] = assay: concentration in plasma after dosing; conditions: 15 h; dosed: Di-n-butyl phthalate; 100 mg/kg; oral; Male; Sprague-Dawley
Rat [5] = assay: concentration in plasma after dosing; conditions: 20 min; dosed: Di-n-butyl phthalate; 20 mg/kg; iv; Male; Sprague-Dawley
Rat [6] = assay: concentration in plasma after dosing; conditions: 5 min; dosed: dichloroacetic acid; 10 mg/kg; iv; Male; F344
Rat [7] = assay: concentration in plasma after dosing; conditions: 2 h; dosed: dichloroacetic acid; 60 mg/kg; iv; Female; Harlan Sprague-Dawley
Rat [8] = assay: concentration in plasma after dosing; conditions: dosed: dichloroacetic acid, 100 mg/kg, oral, Male, F344
Rat [9] = assay: concentration in plasma after dosing; conditions: 2.5 min; dosed: Wyeth-14643; 2.0 mg/kg; iv; Male; Sprague-Dawley
Rat [10] = assay: concentration in plasma after dosing; conditions: dosed: Wyeth-14643, 2.0 mg/kg, oral, Male, Sprague-Dawley
Rat [11] = assay: concentration in plasma after dosing; conditions: 4 h; dosed: Wyeth-14643; 5.0 mg/kg; oral; Male; Sprague-Dawley
dog = assay: concentration in urine after dosing; conditions: dosed: trichloroethylene, 100 ppm, inhalation, duration: 6 hr, male, beagle
Procedure, shortened: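 Sampling and analytical methods are those of each source and frequently went unreported. The concentration-versus-time and amount-versus-time points were compiled from published in vivo toxicokinetic studies and two structured collections. Most were digitised from plot screenshots with WebPlotDigitizer, with others copied from tables, in the reported units.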

Rat [12] = assay: concentration in heart after dosing; conditions: 6 h; dosed: Bis 2-Chloroethoxy Methane; 20 mg/kg; iv; Female; F344
Rat [13] = assay: concentration in heart after dosing; conditions: 40 min; dosed: Bis 2-Chloroethoxy Methane; 20 mg/kg; iv; Male; F344
Rat [14] = assay: concentration in heart after dosing; conditions: 5 h; dosed: Bis 2-Chloroethoxy Methane; 20 mg/kg; iv; Male; F344
Rat [15] = assay: concentration in heart after dosing; conditions: 20 min; dosed: Bis 2-Chloroethoxy Methane; 20 mg/kg; iv; Female; F344
Rat [16] = assay: concentration in liver after dosing; conditions: 1 h; dosed: Bis 2-Chloroethoxy Methane; 20 mg/kg; iv; Male; F344
Rat [17] = assay: concentration in heart after dosing; conditions: 4 h; dosed: Bis 2-Chloroethoxy Methane; 20 mg/kg; iv; Female; F344
Rat [18] = assay: concentration in plasma after dosing; conditions: dosed: Fluorotelomer alcohol 8+2, 12 mg/kg, oral, Male, Harlan Sprague Dawley
Rat [19] = assay: concentration in liver after dosing; conditions: 3 h; dosed: Fluorotelomer alcohol 8+2; 80 mg/kg; oral; Female; Harlan Sprague Dawley
Rat [20] = assay: concentration in liver after dosing; conditions: 12 h; dosed: Fluorotelomer alcohol 8+2; 80 mg/kg; oral; Female; Harlan Sprague Dawley
Rat [21] = assay: concentration in liver after dosing; conditions: 1 h; dosed: Fluorotelomer alcohol 8+2; 80 mg/kg; oral; Female; Harlan Sprague Dawley
Rat [22] = assay: concentration in thymus after dosing; conditions: 20 min; dosed: Thiodiglycolic Acid; 20 mg/kg; iv; Female; Harlan Sprague Dawley
Rat [23] = assay: concentration in heart after dosing; conditions: 1 h; dosed: Thiodiglycolic Acid; 20 mg/kg; iv; Female; Harlan Sprague Dawley
Rat [24] = assay: concentration in thymus after dosing; conditions: 40 min; dosed: Thiodiglycolic Acid; 20 mg/kg; iv; Male; Harlan Sprague Dawley
Rat [25] = assay: concentration in thymus after dosing; conditions: 1 h; dosed: Thiodiglycolic Acid; 20 mg/kg; iv; Female; Harlan Sprague Dawley
Rat [26] = assay: concentration in heart after dosing; conditions: 10 min; dosed: Thiodiglycolic Acid; 20 mg/kg; iv; Female; Harlan Sprague Dawley
Rat [27] = assay: concentration in heart after dosing; conditions: 1 h; dosed: Thiodiglycolic Acid; 20 mg/kg; iv; Female; Harlan Sprague Dawley; remark: listed apart in the source
Rat [28] = assay: concentration in liver after dosing; conditions: 6.667 h; dosed: Thiodiglycolic Acid; 20 mg/kg; iv; Female; Harlan Sprague Dawley
Rat [29] = assay: concentration in heart after dosing; conditions: 40 min; dosed: Thiodiglycolic Acid; 20 mg/kg; iv; Male; Harlan Sprague Dawley
Rat [30] = assay: concentration in liver after dosing; conditions: 5.333 h; dosed: Thiodiglycolic Acid; 20 mg/kg; iv; Female; Harlan Sprague Dawley
Rat [31] = assay: concentration in plasma after dosing; conditions: 30 h; dosed: Primidone; 130 mg/kg; oral; Female; F344
Rat [32] = assay: concentration in plasma after dosing; conditions: 12 h; dosed: Primidone; 80 mg/kg; oral; Female; F344
Rat [33] = assay: concentration in plasma after dosing; conditions: 0.25 h; dosed: Primidone; 80 mg/kg; oral; Female; Harlan Sprague-Dawley
Rat [34] = assay: concentration in plasma after dosing; conditions: 22 h; dosed: Primidone; 30 mg/kg; oral; Male; F344

SMILES: O=C(O)C(F)(F)C(F)(F)C(F)(F)C(F)(F)C(F)(F)C(F)(F)C(F)(F)C(F)(F)C(F)(F)F [Perfluorodecanoic acid]
concentration in plasma (Rat [1]; 5 min): 7330 ng/mL
concentration in plasma (Rat [1]; 192 h): 3130 ng/mL
concentration in plasma (Rat [1]; 2520 h): 200 ng/mL

SMILES: CCCCOC(=O)c1ccccc1C(=O)O [Mono-n-butyl phthalate]
concentration in plasma (Rat [2]): 16800 ng/mL
concentration in plasma (Rat [3]): 28800 ng/mL
concentration in plasma (Rat [4]): 900 ng/mL
concentration in plasma (Rat [5]): 21300 ng/mL

SMILES: O=C(O)C(Cl)Cl [dichloroacetic acid]
concentration in plasma (Rat [6]): 15100 ng/mL
concentration in plasma (Rat [7]): 1170 ng/mL
concentration in plasma (Rat [8]; 0.25 h): 13300 ng/mL
concentration in plasma (Rat [8]; 6 h): 32800 ng/mL

concentration in plasma (Rat [9]): 29300 ng/mL
concentration in plasma (Rat [10]; 0.5 h): 1230 ng/mL
concentration in plasma (Rat [10]; 5 h): 529 ng/mL
concentration in plasma (Rat [11]): 1200 ng/mL
SMILES: Cc1cccc(Nc2cc(Cl)nc(SCC(=O)O)n2)c1C

SMILES: O=C(O)C(Cl)(Cl)Cl [trichloroacetic acid]
concentration in urine (dog; 24 h): 32600 ng/mL
concentration in urine (dog; 48 h): 92800 ng/mL
concentration in urine (dog; 72 h): 204000 ng/mL
concentration in urine (dog; 96 h): 386000 ng/mL
concentration in urine (dog; 120 h): 228000 ng/mL

SMILES: ClCCOCOCCCl [Bis 2-Chloroethoxy Methane]
concentration in heart (Rat [12]): 33.8 ng/g
concentration in heart (Rat [13]): 7270 ng/g
concentration in heart (Rat [14]): 42.1 ng/g
concentration in heart (Rat [15]): 6800 ng/g
concentration in liver (Rat [16]): 2410 ng/g
concentration in heart (Rat [17]): 46.5 ng/g

concentration in plasma (Rat [18]; 0.5 h): 374 ng/mL
concentration in plasma (Rat [18]; 9 h): 12.8 ng/mL
concentration in liver (Rat [19]): 8140 ng/g
concentration in liver (Rat [20]): 1160 ng/g
concentration in liver (Rat [21]): 7790 ng/g
SMILES: OCCC(F)(F)C(F)(F)C(F)(F)C(F)(F)C(F)(F)C(F)(F)C(F)(F)C(F)(F)F [Fluorotelomer alcohol 8+2]

SMILES: O=C(O)CSCC(=O)O [Thiodiglycolic Acid]
concentration in thymus (Rat [22]): 8060 ng/g
concentration in heart (Rat [23]): 2560 ng/g
concentration in thymus (Rat [24]): 3410 ng/g
concentration in thymus (Rat [25]): 2580 ng/g
concentration in heart (Rat [26]): 9540 ng/g
concentration in heart (Rat [27]): 1530 ng/g
concentration in liver (Rat [28]): 17000 ng/g
concentration in heart (Rat [29]): 2020 ng/g
concentration in liver (Rat [30]): 2510 ng/g

SMILES: CCC1(c2ccccc2)C(=O)NC(=O)NC1=O [Phenobarbital]
concentration in plasma (Rat [31]): 2120 ng/mL
concentration in plasma (Rat [32]): 2260 ng/mL
concentration in plasma (Rat [33]): 400 ng/mL
concentration in plasma (Rat [34]): 1030 ng/mL
